Laboratory results: paper PMC12640659 (Chemmedchem, 2025)
Values after ≈ are worked out from the molar mass of the structure shown. Where two headings read alike, the source gives them in different places.

What was measured:
E. coli ATCC 10536 [1] = test: Antibacterial resazurin assay, E. coli; format: cell-based, Escherichia coli; conditions: for MIC: Escherichia coli, ATCC10536, 6 h, read-out: MIC E. coli; for MIC E. coli: resazurin, 6 h, mean ± SD
Outline: (§1)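 Twofold dilutions of test compound (100–0.78 μM) were incubated with mid-log bacteria in LB broth at 37 °C for 6 h. Precultures were grown in LB for P. aeruginosa, S. aureus and E. coli, and in TSB for A. baumannii and K. pneumoniae. Cultures were diluted 1:1000, except S. aureus at 1:500. Resazurin (0.13 mg mL−1 solution) was added for 15–30 min and fluorescence read at 560/590 nm. Assays were run in duplicate with novobiocin and nalidixic acid controls, and MIC was fitted by nonlinear regression.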

P. aeruginosa ATCC 27853 = test: Antibacterial resazurin assay, P. aeruginosa; format: cell-based, Pseudomonas aeruginosa; conditions: for MIC: Pseudomonas aeruginosa, ATCC27853, 6 h, read-out: MIC P. aeruginosa; for MIC P. aeruginosa: resazurin, 6 h, mean ± SD
Outline: as §1

A. baumannii ATCC 19606 = test: Antibacterial resazurin assay, A. baumannii; format: cell-based, Acinetobacter baumannii; conditions: for MIC: Acinetobacter baumannii, ATCC19606, 6 h, read-out: MIC A. baumannii; for MIC A. baumannii: resazurin, 6 h, mean ± SD
Outline: as §1

[2] = system: K. pneumoniae ST512‐K30BO; test: Antibacterial resazurin assay, drug-resistant K. pneumoniae; format: cell-based, Klebsiella pneumoniae; conditions: 6 h; for MIC: Klebsiella pneumoniae, read-out: MIC K. pneumoniae; for MIC K. pneumoniae: resazurin, drug‐resistant ST512 strain, sixth column pair of SI-15
Outline: as §1

E. coli ATCC 10536 [3] = test: Time-kill kinetics, E. coli; format: cell-based, Escherichia coli; conditions: at 1x and 4x MICs, up to 5 h
Outline: (§2)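 At 0.5, 1, 2, 3, 4 and 5 h, samples were pelleted, resuspended in 10 mM MgSO4 and serially diluted tenfold. Dilutions were spotted on LB agar for 16 h at 37 °C, and growth was compared visually with the untreated control.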

S. aureus ATCC 12600 [4] = test: Antibacterial resazurin assay, S. aureus; format: cell-based, Staphylococcus aureus; conditions: for MIC S. aureus: resazurin, 6 h, mean ± SD; for MIC: Staphylococcus aureus, ATCC12600, 6 h, read-out: MIC S. aureus
Outline: as §1

HeLa cells = test: Cytotoxicity against HeLa cells; format: cell-based; conditions: Homo sapiens, read-out: IC50 HeLa cell
HCC70 TNBC cell line = test: Resazurin cytotoxicity assay, HCC70; format: cell-based; conditions: for IC50: read-out: IC50 HCC70; for SI (HCC70): selectivity index versus nontumorigenic MCF12A
Outline: (§3)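 Cells were seeded at 5.0 × 10^3 per well and left to attach overnight at 37 °C, 9% CO2, then treated with test compound for 96 h. A […] resazurin solution was added for 2–4 h at 37 °C and fluorescence read at ex 560/em 590 nm. Assays were run in triplicate, and IC50 was obtained by nonlinear regression.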

[5] = system: MDA‐MB‐231 triple‐negative breast cancer (TNBC) cell line; test: Resazurin cytotoxicity assay, MDA-MB-231; format: cell-based; conditions: for IC50: read-out: IC50 MDA‐MB231; for SI (MDA‐MB231): selectivity index versus nontumorigenic MCF12A
Outline: as §3

[6] = system: MCF‐7 hormone receptor‐positive breast cancer cell line; test: Resazurin cytotoxicity assay, MCF7; format: cell-based; conditions: for IC50: read-out: IC50 MCF7; for SI (MCF7): selectivity index versus nontumorigenic MCF12A
Outline: as §3

[7] = system: nontumorigenic breast epithelial cell line MCF12A; test: Resazurin cytotoxicity assay, MCF12A; format: cell-based; conditions: Homo sapiens, MCF-12A, 96 h, read-out: IC50 MCF12A
Outline: as §3

S. aureus ATCC 12600 [8] = test: Time-kill kinetics, S. aureus; format: cell-based, Staphylococcus aureus; conditions: at 1x and 4x MICs, up to 5 h
Outline: as §2

[9] = resazurin, 96 h, mean ± SD (n = 3)

Molecule | MIC S. aureus (S. aureus ATCC 12600 [4]) | MIC E. coli (E. coli ATCC 10536 [1]) | MIC P. aeruginosa (P. aeruginosa ATCC 27853) | MIC A. baumannii (A. baumannii ATCC 19606) | MIC K. pneumoniae [2] | SI (HCC70) (HCC70 TNBC cell line) | SI (MDA‐MB231) [5] | SI (MCF7) [6] | IC50 (HCC70 TNBC cell line; [9]) | IC50 [5, 9] | IC50 [6, 9] | other results
CCn1cc(C(=O)O)c(=O)c2ccc(C)nc21 [Nalidixic acid, reference compound] | – | – | – | – | – | – | – | – | – | – | – | MIC (E. coli ATCC 10536 [1]): 0.47 ± 0.22 µM (≈ 0.109 µg/mL); MIC (P. aeruginosa ATCC 27853): 0.17 ± 0.01 µM (≈ 0.0395 µg/mL); MIC (A. baumannii ATCC 19606): 1.28 ± 0.92 µM (≈ 0.297 µg/mL); MIC [2]: 28.8 ± 1.09 µM (≈ 6.7 µg/mL); Bactericidal endpoint, E. coli, in words (E. coli ATCC 10536 [3]): did not achieve bactericidal endpoints
pentaperbenzoyl rhizochalinin C [Compound 3c] | >50 µM | >50 µM | >50 µM | >50 µM | >50 µM | – | – | – | – | – | – | –
tetraperbenzoyl rhizochalinin [Compound 2c] | >50 µM | >50 µM | >50 µM | >50 µM | >50 µM | – | – | – | – | – | – | –
C[C@@H](N)[C@H](O)CCCCCCCC(=O)CCCCCCCCCCCCCC[C@@H](O[C@@H]1O[C@H](CO)[C@H](O)[C@H](O)[C@H]1O)[C@@H](C)N [Compound 2, rhizochalin] | – | – | – | – | – | 2.2 | 1.0 | 1.8 | – | – | – | IC50 (HeLa cells): 7.11 µM; IC50 (HCC70 TNBC cell line; Homo sapiens, HCC70, 96 h): 1.94 ± 1.13 µM; IC50 ([5]; Homo sapiens, MDA-MB-231, 96 h): 4.59 ± 1.22 µM; IC50 ([6]; Homo sapiens, MCF7, 96 h): 2.43 ± 1.17 µM; IC50 [7]: 4.25 ± 1.28 µM; MIC (S. aureus ATCC 12600 [4]): 3.64 ± 0.47 µM (≈ 2.3 µg/mL); MIC (E. coli ATCC 10536 [1]): 6.15 ± 0.04 µM (≈ 3.89 µg/mL); MIC (P. aeruginosa ATCC 27853): 3.84 ± 0.82 µM (≈ 2.43 µg/mL); MIC (A. baumannii ATCC 19606): 6.29 ± 0.02 µM (≈ 3.98 µg/mL); MIC [2]: 8.52 ± 3.1 µM (≈ 5.39 µg/mL)
CO[C@@H]1[C@@H](OC(N)=O)[C@@H](O)[C@H](Oc2ccc3c(O)c(NC(=O)c4ccc(O)c(CC=C(C)C)c4)c(=O)oc3c2C)OC1(C)C [Novobiocin, reference compound] | – | – | – | – | – | – | – | – | – | – | – | MIC (S. aureus ATCC 12600 [4]): 0.002 ± 0.002 µM (≈ 0.00123 µg/mL); Bactericidal endpoint, S. aureus, in words (S. aureus ATCC 12600 [8]): did not achieve bactericidal endpoints
CC(N)C(O)CCCCCCCCCCCCCCC(=O)CCCCCCCC(O)C(C)N (stereo not shown) [Compound 2b, rhizochalinin] | – | 49.1 ± 3.42 µM (≈ 23.1 µg/mL) | >50 µM | 55.7 ± 0.85 µM (≈ 26.2 µg/mL) | 23.78 ± 0.15 µM (≈ 11.2 µg/mL) | 4.2 | 3.1 | 1.0 | 4.97 ± 1.2 µM | 6.78 ± 1.3 µM | 21.4 ± 1.2 µM | –
rhizochalinin C [Compound 3b] | >50 µM | >50 µM | >50 µM | >50 µM | >50 µM | 4.5 | 4.3 | 1.1 | 6.43 ± 1.1 µM | 6.78 ± 1.2 µM | 26.4 ± 1.2 µM | –
N.N.[Cl][Pt][Cl] [Cisplatin, reference compound] | – | – | – | – | – | 4.5 | 0.6 | 2.5 | 2.6 ± 1.2 µM | 18.1 ± 1.2 µM | 4.4 ± 1.2 µM | –
pentaperbenzoyl oceanin [Compound 4c] | >50 µM | >50 µM | >50 µM | >50 µM | >50 µM | – | – | – | – | – | – | –
oceanin [Compound 4b] | >50 µM | >50 µM | >50 µM | >50 µM | >50 µM | 0.6 | 10.4 | 7.9 | 117 ± 1.4 µM | 6.36 ± 1.4 µM | 8.39 ± 1.39 µM | –
